# Experimental data from ChEMBL document CHEMBL3608234, “Synthesis and antiviral evaluation of a novel series of homoserine-based inhibitors of the hepatitis C virus NS3/4A serine protease” (Bioorg Med Chem Lett, 2015).
# Key:
# [1] = Inhibition of full length HCV 1b Con1 NS3/4A protease using HiLyte Fluor 610 peptide substrate by biochemical FRET assay; parameters: species or system Hepatitis C virus (isolate Con1)
# Procedure, shortened: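 Fluorescence (FRET) protease assay on full-length genotype 1b Con1 HCV NS3/4A with HiLyte Fluor 610 peptide substrate; IC50 from percent inhibition versus concentration by four-parameter sigmoidal non-linear regression.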
# Hepatitis C virus = assay: Antiviral activity against HCV Con1 infected in human GS4.1 cells containing HCV Con1 subgenomic replicon assessed as reduction in NS5A protein expression by ELISA method; type: functional, cell-based, Hepacivirus hominis; conditions: genotype 1b Con1
# Procedure, shortened: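 Huh-7 cells carrying HCV Con1 subgenomic replicon (GS4.1); replication followed as NS5A protein expression by ELISA; EC50 from 50% inhibition versus concentration data fitted by four-parameter sigmoidal non-linear regression.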
# [2] = Cytotoxicity against human GS4.1 cells assessed as induction of cell death; type: cell-based
# Procedure, shortened: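 GS4.1 cells (Huh-7 with Con1 subgenomic replicon); CC50 taken as concentration giving 50% cell death, from death versus concentration data relative to blank control.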
# [3] = Intrinsic clearance in rat liver microsomes incubated for 2 hrs; type: ADME; conditions: read-out: CLH
# [4] = AUC (infinity) in Sprague-Dawley rat at 10 mg/kg, po; type: ADME, organism-based; parameters: dose 10 mg/kg, route oral, time infinity; conditions: in vivo
# Procedure, shortened: (§1)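 Male Sprague–Dawley rats were dosed intravenously at 2 mg/kg or orally at 10 mg/kg. Plasma concentration–time data were used to derive AUC to last time point (AUCt) and AUC extrapolated to infinity, reported in ng·h/mL.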
# [5] = Half life in Sprague-Dawley rat at 2 mg/kg, iv; type: ADME, organism-based; conditions: in vivo
# [6] = Oral bio availability in Sprague-Dawley rat at 10 mg/kg; type: ADME, organism-based; conditions: in vivo
# [7] = Tmax in Sprague-Dawley rat at 10 mg/kg, po; type: ADME, organism-based; conditions: in vivo
# [8] = Cmax in Sprague-Dawley rat at 2 mg/kg, iv; type: ADME, organism-based; parameters: dose 2 mg/kg, route intravenous; conditions: in vivo
# [9] = Clearance in rat liver S9 fraction incubated for 2 hrs; type: ADME, subcellular; conditions: read-out: CLH
# Procedure, shortened: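 Rat liver S9 fraction incubation for 2 h; mean clearance from n = 2.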
# [10] = Intrinsic clearance in dog liver microsomes incubated for 2 hrs; type: ADME, Canis lupus familiaris; conditions: read-out: CLH
# [11] = Cmax in Sprague-Dawley rat at 10 mg/kg, po; type: ADME, organism-based; parameters: dose 10 mg/kg, route oral; conditions: in vivo
# [12] = AUCt in Sprague-Dawley rat at 2 mg/kg, iv; type: ADME, organism-based; conditions: in vivo; procedure, shortened: as §1
# [13] = Half life in Sprague-Dawley rat at 10 mg/kg, po; type: ADME, organism-based; conditions: in vivo
# [14] = Drug elimination in Sprague-Dawley rat at 10 mg/kg, po; type: ADME, organism-based; conditions: in vivo
# [15] = AUC (infinity) in Sprague-Dawley rat at 2 mg/kg, iv; type: ADME, organism-based; parameters: dose 2 mg/kg, route intravenous, time infinity; conditions: in vivo; procedure, shortened: as §1
# [16] = Volume of distribution in Sprague-Dawley rat at 2 mg/kg, iv; type: ADME, organism-based; conditions: in vivo
# [17] = Intrinsic clearance in Cynomologus monkey liver microsomes incubated for 2 hrs; type: ADME, Macaca fascicularis; conditions: cynomolgus monkey, read-out: CLH
# [18] = Drug elimination in Sprague-Dawley rat at 2 mg/kg, iv; type: ADME, organism-based; conditions: in vivo
# Hepatocyte = assay: Clearance in rat cryopreserved hepatocytes incubated for 2 hrs; type: ADME, cell-based
# Rattus norvegicus = assay: Volume of distribution in Sprague-Dawley rat at 10 mg/kg, po; type: ADME, organism-based; conditions: in vivo
# [19] = Clearance in Sprague-Dawley rat at 2 mg/kg, iv; type: ADME, organism-based; conditions: in vivo
# [20] = Clearance in Sprague-Dawley rat at 10 mg/kg, po; type: ADME, organism-based; conditions: in vivo
# [21] = AUCt in Sprague-Dawley rat at 10 mg/kg, po; type: ADME, organism-based; conditions: in vivo; procedure, shortened: as §1
# [22] = Tmax in Sprague-Dawley rat at 2 mg/kg, iv; type: ADME, organism-based; conditions: in vivo
# [23] = Intrinsic clearance in human liver microsomes incubated for 2 hrs; type: ADME; conditions: read-out: CLH
smiles,measurement,setting,value
COc1ccc2c(OCC[C@@H]3NC(=O)N(C)CCCC/C=C\[C@@H]4C[C@@]4(C(=O)NS(=O)(=O)C4(C)CC4)NC3=O)cc(-n3ccc(C(F)(F)F)n3)nc2c1Cl,IC50,[1],1.1 nM
same,EC50,Hepatitis C virus,15.3 nM
same,CC50,[2],48800 nM
COc1ccc2c(OCC[C@@H]3NC(=O)N(C)CCCC/C=C\[C@@H]4C[C@@]4(C(=O)NS(=O)(=O)C4(C)CC4)NC3=O)cc(-n3ccc(C(C)C)n3)nc2c1C,IC50,[1],2 nM
same,microsomal CLint,[3],21 µL/min/mg
same,EC50,Hepatitis C virus,50 nM
same,CC50,[2],25600 nM
COc1ccc2c(OCC[C@@H]3NC(=O)N(C)CCCC/C=C\[C@@H]4C[C@@]4(C(=O)NS(=O)(=O)N(C)C)NC3=O)cc(-c3nc(C(C)C)cs3)nc2c1Cl,IC50,[1],2.1 nM
same,EC50,Hepatitis C virus,84.5 nM
same,CC50,[2],47800 nM
C#CC1(S(=O)(=O)NC(=O)[C@@]23C[C@H]2/C=C\CCCCN(C)C(=O)N[C@@H](CCOc2cc(-c4nc(C(C)C)cs4)nc4c(Cl)c(OC)ccc24)C(=O)N3)CC1,IC50,[1],0.7 nM
same,EC50,Hepatitis C virus,28.9 nM
same,CC50,[2],26300 nM
COc1ccc2c(OCC[C@@H]3NC(=O)N(C)CCCC/C=C\[C@@H]4C[C@@]4(C(=O)NS(=O)(=O)C4(C)CC4)NC3=O)cc(-c3nc(C(C)C)cs3)nc2c1Cl,AUC(0-inf),[4],2350 ng·h/mL
same,half-life,[5],1.25 h
same,bioavailability,[6],27%
same,Tmax,[7],0.75 h
same,Cmax,[8],2670 ng/mL
same,microsomal CLint,[9],7.6 µL/min/mg
same,microsomal CLint,[10],19.5 µL/min/mg
same,Cmax,[11],798 ng/mL
same,AUC(0-t),[12],1520 ng·h/mL
same,half-life,[13],2.53 h
same,k el,[14],7.78e-05 s⁻¹
same,AUC(0-inf),[15],1510 ng·h/mL
same,Vd,[16],2.42 L/kg
same,microsomal CLint,[17],480 µL/min/mg
same,IC50,[1],1.7 nM
same,k el,[18],0.000158 s⁻¹
same,microsomal CLint,[3],20.7 µL/min/mg
same,CLH,Hepatocyte,12.6 µL/min/mg
same,Vd,Rattus norvegicus,16.04 L/kg
same,EC50,Hepatitis C virus,28.7 nM
same,clearance,[19],22.1 mL/min/kg
same,CL/F,[20],72.4 mL/min/kg
same,CC50,[2],37400 nM
same,AUC(0-t),[21],2060 ng·h/mL
same,Tmax,[22],6.6 min
same,microsomal CLint,[23],215 µL/min/mg
CCCn1cc(-c2cc(OCC[C@@H]3NC(=O)N(C)CCCC/C=C\[C@@H]4C[C@@]4(C(=O)NS(=O)(=O)C4(C)CC4)NC3=O)c3ccc(OC)c(C)c3n2)cn1,IC50,[1],1.4 nM
same,EC50,Hepatitis C virus,145 nM
same,CC50,[2],62300 nM
COc1ccc2c(OCC[C@@H]3NC(=O)N(C)CCCC/C=C\[C@@H]4C[C@@]4(C(=O)NS(=O)(=O)C4CC4)NC3=O)cc(-c3nc(C(C)C)cs3)nc2c1Cl,microsomal CLint,[9],8.9 µL/min/mg
same,microsomal CLint,[10],25 µL/min/mg
same,microsomal CLint,[17],124 µL/min/mg
same,IC50,[1],1.7 nM
same,microsomal CLint,[3],36.6 µL/min/mg
same,CLH,Hepatocyte,19.1 µL/min/mg
same,EC50,Hepatitis C virus,76.5 nM
same,CC50,[2],40400 nM
same,microsomal CLint,[23],263 µL/min/mg
COc1ccc2c(OCC[C@@H]3NC(=O)N(C)CCCC/C=C\[C@@H]4C[C@@]4(C(=O)NS(=O)(=O)C4(C)CC4)NC3=O)cc(-n3ccc(C(C)C)n3)nc2c1Cl,IC50,[1],1.1 nM
same,EC50,Hepatitis C virus,43.4 nM
same,CC50,[2],31000 nM
COc1ccc2c(OCC[C@@H]3NC(=O)N(C)CCCCC/C=C\[C@@H]4C[C@@]4(C(=O)NS(=O)(=O)C4CC4)NC3=O)cc(-c3ccccc3)nc2c1,IC50,[1],41 nM
same,EC50,Hepatitis C virus,14600 nM
same,CC50,[2],53000 nM
COc1ccc2c(OCC[C@@H]3NC(=O)N(C)CCCC/C=C\[C@@H]4C[C@@]4(C(=O)NS(=O)(=O)C4CC4)NC3=O)cc(-c3ccccc3)nc2c1,IC50,[1],19.8 nM
same,EC50,Hepatitis C virus,8200 nM
same,CC50,[2],> 30000 nM
COc1ccc2c(OCC[C@@H]3NC(=O)N(C)CCCC/C=C\[C@@H]4C[C@@]4(C(=O)NS(=O)(=O)C4(C)CC4)NC3=O)cc(-n3ccc(C(F)(F)F)n3)nc2c1C,IC50,[1],1.8 nM
same,microsomal CLint,[3],14.4 µL/min/mg
same,EC50,Hepatitis C virus,35 nM
same,CC50,[2],45800 nM
COc1ccc2c(OCC[C@@H]3NC(=O)N(C)CCCC/C=C\[C@@H]4C[C@@]4(C(=O)NS(=O)(=O)N4CCC(F)(F)C4)NC3=O)cc(-c3nc(C(C)C)cs3)nc2c1Cl,IC50,[1],165 nM
same,EC50,Hepatitis C virus,> 750 nM
same,CC50,[2],37600 nM
CCC1(S(=O)(=O)NC(=O)[C@@]23C[C@H]2/C=C\CCCCN(C)C(=O)N[C@@H](CCOc2cc(-c4nc(C(C)C)cs4)nc4c(Cl)c(OC)ccc24)C(=O)N3)CC1,IC50,[1],3.3 nM
same,EC50,Hepatitis C virus,89 nM
same,CC50,[2],49300 nM
COc1ccc2c(OCC[C@@H]3NC(=O)N(C)CCCC/C=C\[C@@H]4C[C@@]4(C(=O)NS(=O)(=O)C4CC4)NC3=O)cc(-c3nc(C(C)C)cs3)nc2c1F,IC50,[1],9.6 nM
same,EC50,Hepatitis C virus,1490 nM
same,CC50,[2],> 75000 nM
